Screening data as filed in PubChem BioAssay.
The list is not random: actives were taken first. Their share in the collection is about 11%.
Diaph inh CS: inhibits diaphorase or chemically oxidizes, flagging diaphorase assay artifacts; diaphorase resazurin-to-resorufin fluorescence, NADH, 16 min; bacterial (C. kluyveri) enzyme, not human; inhibition, % at 20 µM; actives 0.69% (n = 190,000); AID 1217;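 active = primary screen inhibition at 20 µM above a set limit, cut at about 50% in these data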;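 note: plate controls were DMSO with full reaction for no effect and wells lacking NADH for full effect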
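System: Diaphorase enzyme from Clostridium kluyveri | Amount: Enzyme working solution with 0.14 U/mL diaphorase | Benchmarks: No-NADH positive control and DMSO neutral control | Signal: Fluorescence of resorufin formed from resazurin, Ex 544/Em 590 nm | Schedule: 16-min room-temperature incubation before reading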
G6PDH CS: counter-screen for G6PDH assay hits: L. mesenteroides G6PDH inhibition; Purified L. mesenteroides G6PDH, diaphorase/resazurin coupled fluorescence, 45 min; inhibition, % at 5 µM; actives 0.12% (n = 200,000)
L major viab: inhibitors of Leishmania major promastigote growth. Leishmania major promastigotes, resazurin fluorescence viability. inhibition, % at 10 µM. actives 9% (n = 200,000). AID 1063;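 note: promastigotes grown with compound for 44 hours at 28 °C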
WT yeast gro inh: growth inhibition of WT yeast, mitochondrial fusion screen. mitochondrial fusion phenotypic screen, WT strain. inhibition, % at 10 µM. actives 2.1% (n = 190,000); in the data active = inhibition above about 58%; tested in S. cerevisiae
Diaphorase act: counter-screen for diaphorase-based assays: diaphorase activators and chemical reducers | Diaphorase/resazurin coupled assay, resorufin fluorescence, 16 min; hits give high values; 1 = vehicle wells, 0 = NADH-free wells | activation factor at 20 µM | actives 0.005% (n = 190,000);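 active = diaphorase activity raised at least twofold by the compound at 20 µM; inactive = activation factor below 2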
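System – purified diaphorase enzyme from Clostridium kluyveri · Input – enzyme 0.07 U/mL final · Also added – final NADH 0.114 mM, resazurin 0.1 mM · Measured by – fluorescence of resorufin, 544 nm excitation, 590 nm emission · Timing – 16 min enzyme reaction, ambient temperature · Measure – resorufin increase flagging diaphorase activators or reducers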
Numbers without * were called inactive. Cut-off read from the data, not from the text of the source, unless noted: active = inhibition above about 50%; inactive = the rest.

SMILES | Diaph inh CS | G6PDH CS | L major viab | WT yeast gro inh | Diaphorase act
O=C(CN1CCC(NC(=O)c2ccco2)CC1)Nc1ccccc1[N+](=O)[O-] | -8.6 | 8.9 | -0.7 | -5.9 | 1.1
COc1cc(CNC23CC4CC(CC(C4)C2)C3)ccc1OCc1ccccc1 | 5.2 | 6.9 | 78.7* | 19.0 | 0.9
Cc1ccccc1C(=O)N/N=C/c1ccc([N+](=O)[O-])s1 | 2.4 | 7.6 | 100.4* | 11.6 | 1
CCN1C(=O)/C(=C/C=C2/CCCN2C)OC1=S | 29.7 | 13.9 | -4.8 | -4.9 | 0.7
Cn1ncc(Cl)c1C(=O)N/N=C/c1cc2c(cc1[N+](=O)[O-])OCO2 | 30.7 | 13.0 | 1.1 | -3.8 | 0.7
CCOC(=O)NC1(Nc2ccc(C)cc2)Oc2ccccc2O1 | 54.0* | 17.1 | -1.9 | 11.0 | 0.5
COc1cc(-c2nnc(SCc3c(F)cccc3Cl)o2)cc(OC)c1OC | 11.8 | -29.1 | 81.7* | 64.1* | 0.9
Cn1c(SCCC#N)nnc1-c1ccc(F)cc1 | 8.6 | 3.8 | -3.7 | -9.7 | 0.9
CC(C)COc1ccc(C(=O)Nc2ccc(SC(F)F)cc2)cc1 | -0.2 | -8.9 | 52.4* | -19.4 | 1
O=C(N/N=C/c1c(Nc2cccc(C(F)(F)F)c2)nc2ccccn2c1=O)c1ccccc1[N+](=O)[O-] | 20.2 | -55.5 | -0.7 | 6.8 | 0.8
N#CC1=C(S)N(c2ccc(F)cc2)C2(CCCCC2)NC1=O | 3.9 | -2.1 | -1.4 | -5.4 | 1
CCOC(=O)c1ccc(NC(=O)CSCCC(=O)O)cc1 | -4.6 | 8.3 | -2.3 | -13.5 | 1
COc1ccc(OC)c(NC(=O)CSc2nnc(CNc3ccc(C)cc3C)o2)c1 | 18.4 | 8.4 | -4.7 | -6.2 | 0.8
CCn1nnc(NC(=O)c2ccc(-c3ccccc3[N+](=O)[O-])o2)n1 | 14.9 | -0.2 | 7.5 | -27.5 | 0.9
Cc1cccc2nc(-c3ccccc3)nc(N[C@@H](CO)c3ccccc3)c12 | 23.6 | 11.2 | 45.8 | 65.6* | 0.8
Cc1sc(NC(=O)c2ccco2)c(C(c2cccnc2)N2CCCC2)c1C (centres undefined) | 24.0 | 2.3 | 99.0* | 30.6 | 0.8
COC(=O)c1ccc(-c2sc3nc(N4CCOCC4)c4c(c3c2N)CCCC4)o1 | 31.0 | 4.9 | 4.9 | 62.1* | 0.7
S=c1[nH]nc(-c2cccnc2)n1/N=C/C=C/c1ccccc1 | 51.9* | 5.4 | 4.3 | -7.2 | 0.5
CN1N=C(c2ccc(F)c(F)c2)CSC1=NCc1ccccc1 | 12.6 | 1.7 | -9.5 | 69.5* | 0.9
CC1CCCCN1C(=O)C(Cc1ccccc1)N1C(=O)C2CCCCC2C1=O (centres undefined) | 7.7 | -2.2 | 61.6* | 0.8 | 0.9
CCOc1ccc(Cn2c(C)nc([N+](=O)[O-])c2SCC(O)CCl)cc1[N+](=O)[O-] (centres undefined) | 12.6 | 1.3 | 28.6 | 2.0 | 0.9
COc1cc2nc(N3CCN(C(=O)c4ccco4)CC3)nc(N)c2cc1OC | 2.4 | 6.2 | 100.3* | -5.6 | 1
O=C(C1=C[C@H](C2CCCCC2)C[C@H](OCc2ccc(CO)cc2)O1)N1CCOCC1 | 12.9 | 16.0 | -5.5 | 6.0 | 0.9
CCN(CC)CCNC(=O)c1ccc2c(=O)n(C3CCCC3)c(=S)[nH]c2c1 | 4.7 | 7.9 | 85.2* | 4.0 | 1
O=C(O)c1ccc2c(c1)N(Cc1ccc(F)cc1)C(=O)c1ccccc1S2 | 9.7 | 7.2 | 5.5 | -10.7 | 0.9
CCOC(=O)c1c(-c2ccc(-c3ccccc3)cc2)csc1NC(=O)CCN1CCOCC1 | 10.9 | -19.3 | 98.0* | 10.3 | 0.9
O=C(NC(NC(=S)Nc1ccc(Cl)cc1Cl)C(Cl)(Cl)Cl)c1cccc([N+](=O)[O-])c1 (centres undefined) | 13.5 | 1.4 | 100.4* | -18.5 | 0.9
O=C(N/N=C/c1ccc2c(c1)OCO2)c1cc(-c2ccncc2)nc2ccccc12 | 19.6 | -2.6 | 45.6 | -9.2 | 0.8
CC(C)(C)NC(=O)CSc1nc(O)cc(=O)[nH]1 | 14.8 | 15.3 | -7.9 | -9.3 | 0.9
CCCSc1nc(=O)n2cccc(C)c2n1 | 12.0 | -10.6 | -5.0 | 10.6 | 0.9
